In ChEMBL document CHEMBL1255569, “Synthesis of ester prodrugs of 9-(S)-[3-hydroxy-2-(phosphonomethoxy)propyl]-2,6-diaminopurine (HPMPDAP) as anti-poxvirus agents” (J Med Chem, 2010):

How the values were obtained:
[1] = tested on: Human betaherpesvirus 5; assay: Antiviral activity against Human cytomegalovirus AD169 infected in HEL assessed as reduction in virus-induce cytopathicity; format: functional, organism-based; settings: Human betaherpesvirus 5, AD169
[2] = Cytotoxicity against HEL assessed as change in cell morphology; format: cell-based; settings: human, HEL cells
Method in brief: (§1)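 Microscopic inspection of cultures exposed to test compounds. MCC is the minimum compound concentration causing a microscopically detectable alteration of cell morphology.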

[3] = Cytotoxicity against HEL; format: cell-based; settings: human, HEL cells
Method in brief: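 HEL cells were seeded at 5 × 10³ cells/well and allowed to proliferate for 24 h, then given medium with graded compound concentrations. After 3 days at 37 °C, cells were counted with a Coulter counter. CC50 (μM) is the concentration halving proliferation relative to untreated controls, estimated from plots of cell number (% of control) against concentration.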

[4] = tested on: Human betaherpesvirus 5; assay: Antiviral activity against Human cytomegalovirus Davis infected in HEL assessed as reduction in virus-induce cytopathicity; format: functional, organism-based; settings: Human betaherpesvirus 5, Davis
[5] = tested on: Human alphaherpesvirus 2; assay: Antiviral activity against […] infected in HEL assessed as reduction in virus-induce cytopathicity; format: functional, organism-based; settings: Human alphaherpesvirus 2, strain G
[6] = tested on: Human alphaherpesvirus 1; assay: Antiviral activity against acyclovir-resistant HSV1 KOS infected in HEL assessed as reduction in virus-induce cytopathicity; format: functional, organism-based; settings: Human alphaherpesvirus 1, KOS
[7] = tested on: Human alphaherpesvirus 1; assay: Antiviral activity against HSV1 KOS infected in HEL assessed as reduction in virus-induce cytopathicity; format: functional, organism-based; settings: Human alphaherpesvirus 1, KOS
[8] = tested on: Human alphaherpesvirus 3; assay: Antiviral activity against acyclovir-resistant VZV OKA infected in HEL assessed as reduction in virus-induce cytopathicity; settings: Human alphaherpesvirus 3, OKA
[9] = tested on: Vaccinia virus; assay: Antiviral activity against Vaccinia virus infected in HEL assessed as reduction in virus-induce cytopathicity; format: functional, organism-based; settings: Orthopoxvirus vaccinia
[10] = tested on: Human alphaherpesvirus 3; assay: Antiviral activity against acyclovir-resistant VZV 07/1 infected in HEL assessed as reduction in virus-induce cytopathicity; settings: Human alphaherpesvirus 3, 07/1
[11] = tested on: Human betaherpesvirus 6; assay: Antiviral activity against Human herpesvirus 6 infected in HEL assessed as reduction in virus-induce cytopathicity; format: functional, organism-based
[12] = Cytotoxicity against human HSB2 cells assessed as change in cell morphology; format: cell-based, CCRF-HSB-2; method in brief: as §1

## Nc1nc2c(ncn2COC(CO)CO)c(=O)[nH]1 [GANCICLOVIR]
[1]
  EC50: 9.4 µM
[2]
  MCC: ≥ 392 µM
[3]
  CC50: 1080 µM
[4]
  EC50: 10.2 µM

## Nc1ccn(C[C@@H](CO)OCP(=O)(O)O)c(=O)n1 [CIDOFOVIR]
[5]
  EC50: 2190 nM
[1]
  EC50: 1.14 µM
[6]
  EC50: 1370 nM
[2]
  MCC: ≥ 317 µM
[7]
  EC50: 1620 nM
[3]
  CC50: 511 µM
[8]
  EC50: 130 nM
[9]
  EC50: 7300 nM
[10]
  EC50: 110 nM
[4]
  EC50: 0.79 µM

## CC(C)OC(=O)[C@@H](CO[P@]1(=O)CO[C@@H](Cn2cnc3c(N)nc(N)nc32)CO1)NC(=O)[C@@H](N)C(C)C
[5]
  EC50: 2300 nM
[1]
  EC50: 12 µM
[6]
  EC50: 3520 nM
[2]
  MCC: ≥ 177 µM
[11]
  EC50: > 177 µM
[7]
  EC50: 5580 nM
[3]
  CC50: 159 µM
[8]
  EC50: 730 nM
[9]
  EC50: 2020 nM
[10]
  EC50: 200 nM
[4]
  EC50: 7.1 µM
[12]
  MCC: 177 µM

## CCCCCCCCCCCCCCCCOCCCOP(=O)(O)CO[C@H](CO)Cn1cnc2c(N)nc(N)nc21
[5]
  EC50: 7.1 nM
[1]
  EC50: 0.021 µM
[6]
  EC50: 2.7 nM
[2]
  MCC: ≥ 6.4 µM
[11]
  EC50: 10.3 µM
[7]
  EC50: 4.5 nM
[3]
  CC50: ≥ 161 µM
[8]
  EC50: 2.7 nM
[9]
  EC50: 0.74 nM
[10]
  EC50: 0.21 nM
[4]
  EC50: 0.0037 µM
[12]
  MCC: 40 µM

## Nc1nc(N)c2ncn(C[C@H]3COP(=O)(O)CO3)c2n1
[5]
  EC50: 4330 nM
[1]
  EC50: 15 µM
[6]
  EC50: 3600 nM
[2]
  MCC: > 333 µM
[7]
  EC50: 3600 nM
[3]
  CC50: > 333 µM
[8]
  EC50: 370 nM
[9]
  EC50: 530 nM
[10]
  EC50: 770 nM
[4]
  EC50: 10 µM

## CC(C)(C)C(=O)OCOP(=O)(O)CO[C@H](CO)Cn1cnc2c(N)nc(N)nc21
[5]
  EC50: 3150 nM
[1]
  EC50: 12.9 µM
[6]
  EC50: 2950 nM
[2]
  MCC: > 227 µM
[11]
  EC50: 30.6 µM
[7]
  EC50: 2760 nM
[3]
  CC50: ≥ 227 µM
[8]
  EC50: 790 nM
[9]
  EC50: 1630 nM
[10]
  EC50: 340 nM
[4]
  EC50: 11.6 µM
[12]
  MCC: 227 µM

## O=c1[nH]c(=O)n([C@H]2C[C@H](O)[C@@H](CO)O2)cc1/C=C/Br [BRIVUDINE]
[5]
  EC50: 75300 nM
[6]
  EC50: > 150000 nM
[2]
  CC50: > 300 µM
[7]
  EC50: 30 nM
[3]
  CC50: 339 µM
[8]
  EC50: 16 nM
[10]
  EC50: 137000 nM

## CCCCCCCCCCCCCCCCOCCO[P@]1(=O)CO[C@@H](Cn2cnc3c(N)nc(N)nc32)CO1
[5]
  EC50: 26 nM
[1]
  EC50: 0.015 µM
[6]
  EC50: 17 nM
[2]
  MCC: 35.2 µM
[11]
  EC50: > 44 µM
[7]
  EC50: 26 nM
[3]
  CC50: 28.1 µM
[8]
  EC50: 4 nM
[9]
  EC50: 3.5 nM
[10]
  EC50: 0.7 nM
[4]
  EC50: 0.008 µM
[12]
  MCC: 0.5 µM

## CCCCCCCCCCCCCCCCCCOCCO[P@@]1(=O)CO[C@@H](Cn2cnc3c(N)nc(N)nc32)CO1
[5]
  EC50: 11 nM
[1]
  EC50: 0.027 µM
[6]
  EC50: 7 nM
[2]
  MCC: 6.7 µM
[11]
  EC50: > 42 µM
[7]
  EC50: 13 nM
[3]
  CC50: 15.1 µM
[8]
  EC50: 4.7 nM
[9]
  EC50: 5 nM
[10]
  EC50: 0.7 nM
[4]
  EC50: 0.008 µM
[12]
  MCC: 0.5 µM

## CCCCCCCCCCCCCCCCOCCCOP1(=O)CO[C@@H](Cn2cnc3c(N)nc(N)nc32)CO1 (stereo partly specified)
[5]
  EC50: 53 nM
[1]
  EC50: 0.034 µM
[6]
  EC50: 53 nM
[2]
  MCC: 6.9 µM
[11]
  EC50: 0.16 µM
[7]
  EC50: 31 nM
[3]
  CC50: 13.7 µM
[8]
  EC50: 12 nM
[9]
  EC50: 11 nM
[10]
  EC50: 1.7 nM
[4]
  EC50: 0.021 µM
[12]
  MCC: 8.6 µM

## CCCCOC(=O)c1ccccc1OP1(=O)CO[C@@H](Cn2cnc3c(N)nc(N)nc32)CO1 (stereo partly specified)
[5]
  EC50: 3760 nM
[1]
  EC50: 11.5 µM
[6]
  EC50: 3100 nM
[2]
  MCC: 103 µM
[11]
  EC50: > 205 µM
[7]
  EC50: 5360 nM
[3]
  CC50: 168 µM
[8]
  EC50: 530 nM
[9]
  EC50: 2300 nM
[10]
  EC50: 120 nM
[4]
  EC50: 6.8 µM
[12]
  MCC: ≥ 205 µM

## Nc1nc(N)c2ncn(C[C@@H](CO)OCP(=O)(O)OCC(F)(F)F)c2n1
[5]
  EC50: 10700 nM
[1]
  EC50: 44 µM
[6]
  EC50: 5000 nM
[2]
  MCC: > 250 µM
[11]
  EC50: > 62 µM
[7]
  EC50: 5600 nM
[3]
  CC50: > 250 µM
[8]
  EC50: 2270 nM
[9]
  EC50: 7950 nM
[10]
  EC50: 430 nM
[4]
  EC50: 54.2 µM
[12]
  MCC: > 62 µM

## CC(C)(C)C(=O)OCOP1(=O)CO[C@@H](Cn2cnc3c(N)nc(N)nc32)CO1 (stereo partly specified)
[5]
  EC50: 1340 nM
[1]
  EC50: 6.94 µM
[6]
  EC50: 2410 nM
[2]
  MCC: ≥ 231 µM
[11]
  EC50: 7.63 µM
[7]
  EC50: 2220 nM
[3]
  CC50: ≥ 201 µM
[8]
  EC50: 300 nM
[9]
  EC50: 183 nM
[10]
  EC50: 93 nM
[4]
  EC50: 6.8 µM
[12]
  MCC: 62.5 µM

## Nc1nc(N)c2ncn(C[C@@H](CO)OCP(=O)(O)O)c2n1
[5]
  EC50: 2830 nM
[1]
  EC50: 11.2 µM
[6]
  EC50: 1350 nM
[2]
  MCC: > 314 µM
[11]
  EC50: 17.6 µM
[7]
  EC50: 2860 nM
[3]
  CC50: > 314 µM
[8]
  EC50: 220 nM
[9]
  EC50: 500 nM
[10]
  EC50: 8.2 nM
[4]
  EC50: 6.4 µM
[12]
  MCC: 126 µM

## Nc1nc2c(ncn2COCCO)c(=O)[nH]1 [ACYCLOVIR]
[5]
  EC50: 300 nM
[6]
  EC50: 125000 nM
[2]
  MCC: > 444 µM
[3]
  MCC: 1.58 mM

## CCCCCCCCCCCCCCCCCCOCCO[P@]1(=O)CO[C@@H](Cn2cnc3c(N)nc(N)nc32)CO1
[5]
  EC50: 37 nM
[1]
  EC50: 0.015 µM
[6]
  EC50: 17 nM
[2]
  MCC: 6.7 µM
[11]
  EC50: > 42 µM
[7]
  EC50: 30 nM
[3]
  CC50: 129 µM
[8]
  EC50: 45 nM
[9]
  EC50: 52 nM
[10]
  EC50: 10 nM
[4]
  EC50: 0.0034 µM
[12]
  MCC: 0.5 µM

## CC(C)OC(=O)[C@@H](CO[P@@]1(=O)CO[C@@H](Cn2cnc3c(N)nc(N)nc32)CO1)NC(=O)[C@@H](N)C(C)C
[5]
  EC50: 1420 nM
[1]
  EC50: 15.2 µM
[6]
  EC50: 7100 nM
[2]
  MCC: > 177 µM
[11]
  EC50: > 177 µM
[7]
  EC50: 7970 nM
[3]
  CC50: 148 µM
[8]
  EC50: 1060 nM
[9]
  EC50: 2620 nM
[10]
  EC50: 250 nM
[4]
  EC50: 22.1 µM
[12]
  MCC: > 177 µM

## CC(C)(C)C(=O)OCO[P@]1(=O)CO[C@@H](Cn2cnc3c(N)nc(N)nc32)CO1
[5]
  EC50: 1780 nM
[1]
  EC50: 14 µM
[6]
  EC50: 3330 nM
[2]
  MCC: ≥ 231 µM
[11]
  EC50: 14.6 µM
[7]
  EC50: 1830 nM
[3]
  CC50: > 222 µM
[8]
  EC50: 720 nM
[9]
  EC50: 370 nM
[10]
  EC50: 160 nM
[4]
  EC50: 15.5 µM
[12]
  MCC: 64.7 µM
